The values below come from ChEMBL document CHEMBL1139504, “Discovery of the first potent, selective 5-hydroxytryptamine1D receptor antagonist” (J Med Chem, 2005).

For assay [1], the target named is T1, 5-hydroxytryptamine receptor 1D (Homo sapiens, UniProt P28221). As to the kind of experiment: Displacement of [3H]5-HT from human 5-hydroxytryptamine 1D receptor expressed in CHO cells. Format: cell-based. The gist of the method: (§1)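 Radioligand displacement binding on membranes of cloned human receptors. Each determination lies within 0.3 log units of the mean.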
T1 sequence (P28221 whole entry): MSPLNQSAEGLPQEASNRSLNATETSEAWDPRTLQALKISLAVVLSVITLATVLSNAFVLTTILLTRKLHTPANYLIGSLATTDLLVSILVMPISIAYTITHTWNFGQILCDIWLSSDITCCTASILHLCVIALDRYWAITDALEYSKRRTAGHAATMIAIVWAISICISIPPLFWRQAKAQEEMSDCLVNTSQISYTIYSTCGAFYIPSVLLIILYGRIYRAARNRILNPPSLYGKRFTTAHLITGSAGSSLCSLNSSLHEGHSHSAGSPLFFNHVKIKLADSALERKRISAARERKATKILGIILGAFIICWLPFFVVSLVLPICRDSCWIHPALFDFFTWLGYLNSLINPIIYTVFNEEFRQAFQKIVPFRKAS

Assay [2] deals with Sodium-dependent serotonin transporter (Rattus norvegicus, UniProt P31652). Briefly: Inhibition of [3H]5-HT binding to serotonin transporter in rat cortical synaptosomes. Format: subcellular, Brain. The method in brief: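 Radioligand binding to serotonin transporter in rat cortical synaptosomes. Each determination lies within 0.3 log units of the mean.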
Sodium-dependent serotonin transporter, sequence (P31652 whole entry): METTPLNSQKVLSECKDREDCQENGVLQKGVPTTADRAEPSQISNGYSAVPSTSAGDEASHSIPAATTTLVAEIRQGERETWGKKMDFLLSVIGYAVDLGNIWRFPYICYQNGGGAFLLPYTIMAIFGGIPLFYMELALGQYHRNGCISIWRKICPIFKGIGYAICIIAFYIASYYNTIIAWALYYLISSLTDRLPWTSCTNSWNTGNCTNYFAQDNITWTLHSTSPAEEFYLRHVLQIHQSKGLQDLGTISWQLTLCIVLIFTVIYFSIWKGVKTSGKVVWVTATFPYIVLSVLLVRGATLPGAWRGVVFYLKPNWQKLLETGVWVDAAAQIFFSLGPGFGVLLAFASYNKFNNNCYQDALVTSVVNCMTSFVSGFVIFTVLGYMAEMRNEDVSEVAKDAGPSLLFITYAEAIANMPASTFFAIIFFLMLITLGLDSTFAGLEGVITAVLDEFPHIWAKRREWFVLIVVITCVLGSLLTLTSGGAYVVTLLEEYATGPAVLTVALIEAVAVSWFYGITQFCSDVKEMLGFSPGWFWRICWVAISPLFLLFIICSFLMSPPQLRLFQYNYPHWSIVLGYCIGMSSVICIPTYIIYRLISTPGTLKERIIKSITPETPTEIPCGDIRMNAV
In assay [3] the target is T2, 5-hydroxytryptamine receptor 1B (Homo sapiens, UniProt P28222). Briefly: Displacement of [3H]5-HT from human 5-hydroxytryptamine 1B receptor expressed in CHO cells. Format: cell-based. The method in brief:
as §1

In assay [4] the target is T3, 5-hydroxytryptamine receptor 1A (Homo sapiens, UniProt P08908).
T3 sequence (P08908 whole entry): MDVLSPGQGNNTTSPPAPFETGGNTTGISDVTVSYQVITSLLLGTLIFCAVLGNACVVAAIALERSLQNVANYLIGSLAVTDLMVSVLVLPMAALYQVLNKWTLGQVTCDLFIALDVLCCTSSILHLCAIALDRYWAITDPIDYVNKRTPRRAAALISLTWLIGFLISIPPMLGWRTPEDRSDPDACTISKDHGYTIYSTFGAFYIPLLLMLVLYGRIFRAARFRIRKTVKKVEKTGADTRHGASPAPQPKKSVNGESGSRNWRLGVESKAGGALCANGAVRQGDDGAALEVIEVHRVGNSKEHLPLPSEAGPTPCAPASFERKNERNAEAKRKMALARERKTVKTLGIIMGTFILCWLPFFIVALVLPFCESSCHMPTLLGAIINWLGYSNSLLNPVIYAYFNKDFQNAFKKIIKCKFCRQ
Briefly: Displacement of [3H]WAY-100635 from human 5-hydroxytryptamine 1A receptor expressed in CHO cells. Format: cell-based. The method in brief:
as §1
For orientation: In a radioligand displacement assay an active substance lowers the binding of a labelled ligand.

Assay [5] deals with Serotonin 1 receptors; 5-HT1B & 5-HT1D (Homo sapiens) (UniProt P28222+P28221). As to the kind of experiment: Selectivity for human 5-hydroxytryptamine 1D receptor over 5-hydroxytryptamine 1B receptor. Format: protein assay.
The target of assay [6] is T2, 5-hydroxytryptamine receptor 1B. Briefly: Intrinsic activity for human 5-hydroxytryptamine 1B receptor in [35S]GTP-gamma-S, assay. Format: functional. The gist of the method: (§2)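 [35S]GTPγS binding in recombinant cells with high receptor density expressing the human receptor. Ten-point half-log serial dilution gives the concentration–response. Intrinsic activity is expressed relative to the maximal response of the endogenous agonist 5-HT.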
Background: GTPγS is a poorly hydrolysed GTP analogue; its binding reports G protein activation.

Assay [7] addresses T1, 5-hydroxytryptamine receptor 1D. As to the kind of experiment: Intrinsic activity for human 5-hydroxytryptamine 1D receptor in [35S]GTP-gamma-S, assay. Format: functional. The method in brief: as §2
The target in assay [8] is T4, 5-hydroxytryptamine receptor 1A (Homo sapiens) (UniProt P08908).
T4 sequence (whole entry): T3 sequence (P08908 whole entry)
Briefly: Intrinsic activity for human 5-hydroxytryptamine 1A receptor in [35S]GTP-gamma-S, assay; […]. Format: functional. The gist of the method: as §2

For assay [9], the target named is T4, 5-hydroxytryptamine receptor 1A (Homo sapiens). Briefly: Intrinsic activity for human 5-hydroxytryptamine 1A receptor in [35S]GTP-gamma-S, assay. Format: functional. The method in brief:
as §2

The target in assay [10] is T2, 5-hydroxytryptamine receptor 1B.
Assay [11] concerns the target T1, 5-hydroxytryptamine receptor 1D.
For assay [12], the target named is T4, 5-hydroxytryptamine receptor 1A (Homo sapiens).

T2 sequence (P28222 whole entry): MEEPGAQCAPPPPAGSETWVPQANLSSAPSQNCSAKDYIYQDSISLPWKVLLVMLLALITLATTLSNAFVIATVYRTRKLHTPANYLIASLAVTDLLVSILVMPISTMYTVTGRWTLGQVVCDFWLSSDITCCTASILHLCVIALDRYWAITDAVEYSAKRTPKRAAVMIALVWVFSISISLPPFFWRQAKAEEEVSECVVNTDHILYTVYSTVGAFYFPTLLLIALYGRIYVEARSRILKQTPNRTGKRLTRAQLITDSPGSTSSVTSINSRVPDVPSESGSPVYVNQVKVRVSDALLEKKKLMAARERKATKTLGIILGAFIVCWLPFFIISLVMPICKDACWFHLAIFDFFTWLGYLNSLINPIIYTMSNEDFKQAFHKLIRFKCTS

What is called Ki is a measure of affinity in units of concentration, obtained from inhibition or displacement. Read a low Ki as a stronger hold on the target. On to `Cc1ccc2c(OCCN3CCN(Cc4c(Cl)cccc4Cl)CC3)cccc2n1`, for which the Ki in [1] was more than 10000 nM; in assay [2], 1260 nM; in assay [3], more than 10000 nM; in assay [4], more than 10000 nM.
Take `Cc1ccc2c(OCCN3CCN(Cc4ccc5c(c4)NC(=O)CO5)CC3)cccc2n1`: in assay [5], the Selectivity came to 10. The Ki was 10 nM in assay [1], 25.1 nM in [2], 100 nM in assay [3] and 63.1 nM in assay [4].
For `Cc1ccc2c(OCCN3CCN(Cc4ccc(F)c([N+](=O)[O-])c4)CC3)cccc2n1`, in that order: 32, 7.94 nM, 316 nM, 251 nM and 501 nM.
As for `Cc1ccc2c(OCCN3CCN(Cc4ccc(O)c(N)c4)CC3)cccc2n1`, the Selectivity in assay [5] turned out to be 158. Besides, the figures for the Ki in [1], in [3] and in assay [4] were 1.58 nM, 251 nM and more than 1260 nM, respectively.
In [5], `Cc1ccc2c(OCCN3CCN(Cc4ccc5[nH]ccc5c4)CC3)cccc2n1` gave a Selectivity of 50. Also, the results for the Ki in assay [1], in assay [3] and in assay [4] were 3.16 nM, 158 nM and 1000 nM, respectively.
As for `Cc1ccc2c(OCCN3CCN(Cc4cccc5[nH]cnc45)CC3)cccc2n1`, the IA is 0.3 in [6], 0.5 in assay [7] and 0 in assay [8]. The molecule further registered a Selectivity in assay [5] of 251. Also, the Ki in assay [1] was 0.251 nM; in assay [2] it was 794 nM; in assay [3], 63.1 nM; in [4], 158 nM.
For `Cc1ccc2c(OCCN3CCN(Cc4ccc(Cl)c([N+](=O)[O-])c4)CC3)cccc2n1`, the Selectivity in assay [5] turned out to be 40. The Ki is 5.01 nM in assay [1], 200 nM in assay [2], 200 nM in assay [3] and 63.1 nM in assay [4].
`Cc1ccc2c(OCCN3CCN(Cc4ccc(C)c([N+](=O)[O-])c4)CC3)cccc2n1` came in with a Selectivity in assay [5] of 40. Also, the Ki is 2 nM in assay [1], 50.1 nM in assay [2], 79.4 nM in assay [3] and 39.8 nM in [4].
For the molecule `CN1CCN(c2cc3c(cc2Cl)CCN3C(=O)Nc2ccc(-c3ccncc3)c3ccccc23)CC1`, the IA in [9] is 0.44.
On to `Cc1ccc2c(OCCN3CCN(Cc4ccc(O)c([N+](=O)[O-])c4)CC3)cccc2n1`, for which, in [5], the Selectivity came to 40. The Ki in [1] is 10 nM; in assay [2] it was 1000 nM; in assay [3], 398 nM; in [4], 794 nM.
Turning to `Cc1ccc2c(OCCN3CCN(Cc4cccc5ncccc45)CC3)cccc2n1`, the Selectivity in assay [5] was found to be 100. The results for the Ki in assay [1], in [3] and in assay [4] were 2.51 nM, 251 nM and 398 nM, respectively.
For `Cc1ccc2c(OCCN3CCN(Cc4cccc5ncncc45)CC3)cccc2n1`, in that order: 126, 2.51 nM, 316 nM and 398 nM.
For `Cc1ccc2c(OCCN3CCN(Cc4cccc5cc[nH]c45)CC3)cccc2n1`, the IA in [6] came to 0.1; in assay [7], 0.5; in [8] it was 0. Further, the Selectivity in assay [5] is 126. The inhibitory constant (Ki) in [1] was 3.16 nM; in [2] it was 398 nM; in [3] it was 398 nM; in [4], 398 nM.
Consider `Cc1ccc2c(OCCN3CCC(Cc4ccc5c(c4)NC(=O)CO5)CC3)cccc2n1`, for which, in assay [1], the Ki is 1.58 nM. This lies in the single-digit nanomolar range.
The molecule `Cc1ccc2c(OCCN3CCN(Cc4cc(Cl)ccc4Cl)CC3)cccc2n1` yielded a Selectivity in [5] of 158. Further, the Ki in assay [1] was 3.98 nM; in assay [2], 1260 nM; in assay [3] it was 631 nM; in assay [4], 79.4 nM.
As for `NCCc1c[nH]c2ccc(O)cc12`, the IA in assay [10], in assay [11] and in [12] was 1 each time.
For the molecule `COc1ccc(NC(=O)c2ccc(-c3ccc(-c4noc(C)n4)cc3C)cc2)cc1N1CCN(C)CC1`, the results for the IA in [6] and in assay [7] were 0.47 and 0.86, respectively.
The molecule `Cc1ccc2c(OCCN3CCN(Cc4ccc(Cl)c(Cl)c4)CC3)cccc2n1` showed a Selectivity in [5] of 1. For the same molecule, the Ki in assay [1] was 2510 nM; in [2], 501 nM; in assay [3], 2000 nM; in assay [4], more than 10000 nM.
In assay [5], `COc1ccc(CN2CCN(CCOc3cccc4nc(C)ccc34)CC2)cc1[N+](=O)[O-]` displayed a Selectivity of 16. The Ki was 20 nM in assay [1], 316 nM in assay [3] and 398 nM in assay [4].
